In ChEMBL document CHEMBL1240363, “Pharmacokinetics of ertapenem following intravenous and subcutaneous infusions in patients” (Antimicrob Agents Chemother, 2010):

Assays:
[1] = Cmax in patient with bacterial infection at 1 gm[…], sc administered at 30 mins regimen for 24 hrs by LC/MS/MS analysis; format: ADME, organism-based; design: route subcutaneous; settings: human, in vivo
Procedure, shortened: (§1)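 Six infected patients received ertapenem 1 g once daily, infused over 30 min: first i.v. via a central vein, then s.c. into the anterior thigh for one day. Arterial plasma was sampled over 24 h at steady state (i.v. on days 4–7). Plasma was stabilized 1:1 at pH 6.5 and assayed by LC-MS/MS. Total concentrations were fitted with compartmental models (1/y weighting), giving Cmax, tmax, t1/2, AUC0-24, CL and Vss as mean ± SD.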

[2] = Clearance in patient with bacterial infection at 1 gm[…], iv administered at 30 mins regimen for 24 hrs by LC/MS/MS analysis; format: ADME, organism-based; settings: human, in vivo; procedure, shortened: as §1
[3] = fT>MIC methicillin-resistant Staphylococcus aureus-infected kinetic model; format: functional
Homo sapiens = experiment: Ratio of AUC (0 to 24 hrs) in sc dosed patient with bacterial infection to AUC (0 to 24 hrs) in iv dosed patient with bacterial infection; format: ADME, organism-based; settings: in vivo; procedure, shortened: as §1
[4] = Half life in patient with bacterial infection at […], iv administered at 30 mins regimen for 24 hrs by LC/MS/MS analysis; format: ADME, organism-based; settings: human, in vivo; procedure, shortened: as §1
[5] = Cmax in patient with bacterial infection at 1 gm[…], iv administered at 30 mins regimen for 24 hrs by LC/MS/MS analysis; format: ADME, organism-based; design: route intravenous; settings: human, in vivo; procedure, shortened: as §1
[6] = fT>MIC […] Escherichia coli-infected kinetic model; format: functional
[7] = Half life in patient with bacterial infection at […], sc administered at 30 mins regimen for 24 hrs by LC/MS/MS analysis; format: ADME, organism-based; settings: human, in vivo; procedure, shortened: as §1
[8] = Tmax in patient with bacterial infection at 1 gm[…], iv administered at 30 mins regimen for 24 hrs by LC/MS/MS analysis; format: ADME, organism-based; settings: human, in vivo; procedure, shortened: as §1
[9] = fT>MIC […] Klebsiella pneumoniae-infected kinetic model; format: functional
[10] = fT>MIC […]-infected kinetic model; format: functional
[11] = Volume of distribution at steady state in patient with bacterial infection at 1 gm, iv administered at 30 mins regimen for 24 hrs by LC/MS/MS analysis; settings: human, in vivo, read-out: Vdss
[12] = Tmax in patient with bacterial infection at 1 gm[…], sc administered at 30 mins regimen for 24 hrs by LC/MS/MS analysis; format: ADME, organism-based; settings: human, in vivo; procedure, shortened: as §1

In the case of `C[C@@H](O)[C@H]1C(=O)N2C(C(=O)O)=C(S[C@@H]3CN[C@H](C(=O)Nc4cccc(C(=O)O)c4)C3)[C@H](C)[C@H]12` [ERTAPENEM], the Cmax [1] was 43 µg/mL, the clearance [2] was 63.3 mL/min and the fT>MIC [3] was 30%. For the same compound, the “Ratio AUC” value (Homo sapiens) was 0.99, the half-life [4] was 3.9 h and the Cmax [5] was 115 µg/mL. The fT>MIC [6] was 30%, the half-life [7] was 5.4 h and the Tmax [8] was 0.5 h. The fT>MIC [9] was 30%, the fT>MIC [10] was 30% and the Vd [11] was 16.1 L. The Tmax [12] was 2.7 h.
